Source: ChEMBL document CHEMBL3352425, “Development of αGlcN(1↔1)αMan-based lipid A mimetics as a novel class of potent Toll-like receptor 4 agonists” (J Med Chem, 2014)
Active and inactive are the calls of the source. No cut-off for these calls is given here.

Assays:
[1] = Induction of TNFalpha level in C57BL/6J mouse BMDM at 1 nM after 16 hrs by ELISA; assay type: functional
Outline: (§1)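 C57BL/6J bone marrow cells were differentiated 6 days with 40 ng/mL M-CSF in RPMI with 20% FBS, then seeded at 1 × 10⁶ cells/mL in RPMI with 10% FBS. After 24 h, cells were stimulated for 16 h, with nM concentrations based on compound MW. Supernatant cytokines were measured by ELISA.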

[2] = target: Toll-like receptor 4 (Homo sapiens) (UniProt O00206); test: Agonist activity at human TLR4 in human THP1 cells assessed as induction of MyD88 signaling after 18 hrs by ELISA; assay type: cell-based; conditions: THP-1
Chain of Toll-like receptor 4 (Homo sapiens) (O00206 whole entry): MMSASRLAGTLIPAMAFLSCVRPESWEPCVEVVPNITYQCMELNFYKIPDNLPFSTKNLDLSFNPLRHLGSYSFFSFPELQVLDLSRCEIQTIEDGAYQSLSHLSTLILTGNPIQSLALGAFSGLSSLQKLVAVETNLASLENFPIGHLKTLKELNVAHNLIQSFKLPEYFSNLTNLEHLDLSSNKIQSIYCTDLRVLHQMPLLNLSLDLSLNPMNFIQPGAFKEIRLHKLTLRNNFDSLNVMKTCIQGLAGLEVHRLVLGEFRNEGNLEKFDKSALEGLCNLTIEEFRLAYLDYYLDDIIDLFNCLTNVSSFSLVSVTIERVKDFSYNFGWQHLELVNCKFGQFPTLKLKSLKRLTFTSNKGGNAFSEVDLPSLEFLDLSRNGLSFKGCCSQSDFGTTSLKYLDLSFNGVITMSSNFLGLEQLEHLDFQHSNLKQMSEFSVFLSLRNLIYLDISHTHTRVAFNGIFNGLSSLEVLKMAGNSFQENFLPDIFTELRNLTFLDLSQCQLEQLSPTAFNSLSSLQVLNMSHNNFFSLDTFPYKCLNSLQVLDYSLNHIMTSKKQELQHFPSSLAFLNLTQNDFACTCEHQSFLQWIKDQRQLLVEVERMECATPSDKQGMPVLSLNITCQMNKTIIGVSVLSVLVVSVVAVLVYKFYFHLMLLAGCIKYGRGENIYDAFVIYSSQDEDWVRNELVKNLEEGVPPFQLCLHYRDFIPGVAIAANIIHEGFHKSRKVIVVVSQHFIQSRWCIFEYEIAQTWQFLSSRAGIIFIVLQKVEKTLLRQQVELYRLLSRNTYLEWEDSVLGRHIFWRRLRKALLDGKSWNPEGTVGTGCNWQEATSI
Outline: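 THP-1 cells were seeded at 10⁵ per well and differentiated to macrophage-like cells with 200 nM TPA for 24 h. Non-adherent cells were washed off, and the remainder rested 1 h in fresh complete RPMI with 10% FCS. Cells were then stimulated for 18 h, and TNF-α, IL-8 and MCP-1 in the supernatants were measured by ELISA.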

THP-1 [3] = test: Induction of TNFalpha expression in human THP1 cells after 18 hrs by ELISA; assay type: functional, cell-based
Outline: (§2)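 THP-1 cells in RPMI-1640 with 2 mM L-glutamine, antibiotics, 10% FCS; 10⁵ cells/well differentiated with 200 nM TPA for 24 h. Non-adherent cells washed off, 1 h recovery, then stimulated 18 h at indicated concentrations; E. coli Re-LPS or O111:B4 LPS as reference. DMSO stocks diluted in medium, final DMSO ≤0.01%. Supernatants assayed by ELISA.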

[4] = Cytotoxicity against human DC by propidium iodide staining
Outline: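 Immature monocyte-derived DCs were stimulated with compound across a wide concentration range, and cytotoxicity was assessed by propidium iodide staining.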

[5] = Induction of IL-6 level in C57BL/6J mouse BMDM at 1 nM after 16 hrs by ELISA; assay type: functional; outline: as §1
THP-1 [6] = test: Induction of MCP1 expression in human THP1 cells after 18 hrs by ELISA; assay type: functional, cell-based; outline: as §2
THP-1 [7] = test: Induction of IL8 expression in human THP1 cells after 18 hrs by ELISA; assay type: functional, cell-based; outline: as §2
Homo sapiens [8] = species on record: Homo sapiens; test: Induction of IL12 release in human DC at 1 ng/ml by Luminex
Homo sapiens [9] = species on record: Homo sapiens; test: Induction of IL6 release in human DC at 1 ng/ml by Luminex
Homo sapiens [10] = species on record: Homo sapiens; test: Induction of TNFalpha release in human DC at 1 ng/ml by Luminex
BMDM = test: Induction of IL-6 level in C57BL/6J mouse BMDM after 16 hrs by ELISA; assay type: functional
Outline: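 Bone marrow flushed from femur and tibia, erythrocytes lysed (0.88% ammonium chloride, 15 min, 37 °C), differentiated 6 days in RPMI/20% FBS with 40 ng/mL M-CSF. Replated at 1 × 10⁶ cells/mL in RPMI/10% FBS, stimulated after 24 h for 16 h. Nanomolar doses calculated from MW. DMSO stocks diluted in medium, final DMSO ≤0.01%. Supernatant IL-6 by ELISA.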

Homo sapiens [11] = species on record: Homo sapiens; test: Induction of IL10 release in human DC at 1 ng/ml by Luminex
[12] = Induction of human DC maturation assessed as upregulation of CD86 at 10 ng/ml after 24 hrs by flow cytometry; assay type: functional
[13] = Induction of human DC maturation assessed as upregulation of MHC class 2 at 10 ng/ml after 24 hrs by flow cytometry; assay type: functional
[14] = target: Toll-like receptor 4 (Homo sapiens) (UniProt O00206); test: Agonist activity at human TLR4 expressed in HEK293 cells coexpressed with human MD2/CD14 assessed as activation of NFkappaB signaling at 10 ng/ml after 20 to 24 hrs by NFkappaB reporter assay; assay type: cell-based
Outline: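 HEK-Blue hTLR4 cells (HEK293 co-transfected with hTLR4/MD-2/CD14), 25000 per well, were stimulated with compound diluted in DMEM with 10% FCS (final DMSO ≤0.005–0.01%) for 20–24 h at 37 °C, 5% CO2. Secreted SEAP in the supernatant was read with QUANTI-Blue at 650 nm. Data were pooled from n = 3 independent experiments, SEM.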

[15] = Induction of human DC maturation assessed as upregulation of MHC class 1 at 10 ng/ml after 24 hrs by flow cytometry; assay type: functional

Compound	Activity [1]	Activity [2]	Activity (THP-1 [3])	Activity [4]	Activity [5]	Activity (THP-1 [6])	Activity (THP-1 [7])	Activity (Homo sapiens [8])	Activity (Homo sapiens [9])	Activity (Homo sapiens [10])	Activity (BMDM)	Activity (Homo sapiens [11])	Activity [12]	Activity [13]	Activity [14]	Activity [15]
CCCCCCCCCCCCCC(=O)O[C@H](CCCCCCCCCCC)CC(=O)N[C@H]1[C@H](OC[C@H]2O[C@H](OP(=O)(O)O)[C@H](NC(=O)C[C@H](O)CCCCCCCCCCC)[C@@H](OC(=O)C[C@H](O)CCCCCCCCCCC)[C@@H]2O)O[C@H](CO)[C@@H](OP(=O)(O)O)[C@@H]1OC(=O)C[C@@H](CCCCCCCCCCC)OC(=O)CCCCCCCCCCCCC	2000 pg/mL															
CCCCCCCCCCCCCC(=O)O[C@H](CCCCCCCCCCC)CC(=O)O[C@@H]1[C@@H](NC(=O)C[C@@H](CCCCCCCCCCC)OC(=O)CCCCCCCCCCC)[C@@H](O[C@H]2O[C@H](COP(=O)(O)O)[C@@H](OC(=O)C[C@H](CCCCCCCCCCC)OC(=O)CCCCCCCCC)[C@H](O)[C@@H]2OC)O[C@H](CO)[C@H]1OP(=O)(O)O	4000 pg/mL	Active	Dose-dependent effect	Non-toxic	1500 pg/mL	Active	Dose-dependent effect									
CCCCCCCCCCCCCC(=O)O[C@H](CCCCCCCCCCC)CC(=O)O[C@@H]1[C@@H](NC(=O)C[C@@H](CCCCCCCCCCC)OC(=O)CCCCCCCCCCC)[C@@H](O[C@H]2O[C@H](CO)[C@@H](OC(=O)C[C@H](CCCCCCCCCCC)OC(=O)CCCCCCCCCCC)[C@H](O)[C@@H]2OC)O[C@H](CO)[C@H]1OP(=O)(O)O	500 pg/mL		inactive	Non-toxic		inactive	inactive	inactive	inactive	inactive	Dose-dependent effect	inactive				
CCCCCCCCCCCCCC(=O)O[C@H](CCCCCCCCCCC)CC(=O)O[C@@H]1[C@@H](NC(=O)C[C@@H](CCCCCCCCCCC)OC(=O)CCCCCCCCCCC)[C@@H](O[C@H]2O[C@H](COP(=O)(O)O)[C@@H](OC(=O)C[C@H](CCCCCCCCCCC)OC(=O)CCCCCCCCCCC)[C@H](O)[C@@H]2OC)O[C@H](CO)[C@H]1OP(=O)(O)O	4000 pg/mL	Active	Dose-dependent effect	Non-toxic	1500 pg/mL	Active	Dose-dependent effect	Active	Active	Active		Active	Active	Active	Active	Active
